Source: ChEMBL document CHEMBL2086357 (Eur J Med Chem, 2012)

Experiments:
MCF7 = experiment: Antiproliferative activity against human MCF7 cells after 96 hrs by MTT assay; assay type: functional; settings: MCF7, 96 h
LoVo = experiment: Antiproliferative activity against human LoVo cells after 96 hrs by MTT assay; assay type: functional
PC-3 = experiment: Antiproliferative activity against human PC3 cells after 96 hrs by MTT assay; assay type: functional; settings: PC-3, 96 h
[1] = target: Cyclin-dependent kinase 2/cyclin A (Homo sapiens) (UniProt P24941+P20248+P78396); experiment: Inhibition of recombinant CDK2/cyclin A expressed in Sf21 cells using histone H1 as substrate at 10 uM after 10 mins by scintillation counting in presence of [32P]ATP
Outline: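 CDK2/cyclin A was combined on ice with histone H1 substrate in kit buffer, then inhibitor was added. Prediluted ³²P-ATP with MgCl2 and cold ATP was added, and tubes were shaken for 10 min at 30 °C. Aliquots were spotted on phosphocellulose paper, washed three times in 0.75% phosphoric acid, rinsed in acetone and counted by scintillation. Percent inhibition versus an untreated control is the mean of duplicate experiments.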

A549 = experiment: Antiproliferative activity against human A549 cells after 96 hrs by MTT assay; assay type: functional; settings: A549, 96 h
[2] = Inhibition of starfish CDK1/cyclin B using histone H1 as substrate after 10 mins in presence of [gamma32P}ATP; design: species or system Asteroidea
Jurkat = experiment: Inhibition of PMA- and PHA-stimulated IL2 production in human Jurkat T cells incubated for 30 mins prior to PMA- and PHA-stimulation by competitive enzyme immunoassay; assay type: functional, cell-based
CCRF-CEM = experiment: Growth inhibition of human CCRF-CEM cells up to 48 hrs by trypan blue exclusion assay; assay type: functional
[3] = target: Cyclin-dependent kinase 2/cyclin E1 (Homo sapiens, UniProt P24941); experiment: Inhibition of CDK2/cyclin E; assay type: protein-complex assay
[4] = target: Cyclin-dependent kinase 2/cyclin A (Homo sapiens, UniProt P24941); experiment: Inhibition of CDK2/cyclin A; assay type: protein-complex assay
[5] = Drug degradation in DMEM cell culture medium assessed as (E)-5-(Hydroxyimino)-10-methyl-2,3,4,5-tetrahydroazepino[3,4-b]indol-1(10H)-one at 10 to 100 nmol after 7 days by NMR analysis; assay type: physicochemical; settings: 168 h
Outline: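 Two solutions of the compound in cell culture medium (10 and 100) were held at 37 °C for seven days. They were then extracted with ethyl acetate, and breakdown was assessed by NMR.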

SMILES	GI50 (MCF7) [µM]	GI50 (LoVo) [µM]	GI50 (PC-3) [µM]	inhibition [1] [%]	GI50 (A549) [µM]	also measured
O=C1NCC/C(=N\OCc2ccccc2)c2c1[nH]c1ccccc21	28.1	24.3	23.4	32	34.9	–
O=C1Cc2c([nH]c3ccc(Br)cc23)-c2ccccc2N1 [KENPAULLONE]	–	–	–	–	–	IC50 [2]: 0.4 µM
O=C1CCNC(=O)c2[nH]ccc21 [ALDISIN]	> 100	> 100	> 100	–	> 100	–
Nc1nc(C2=C3C(=Nc4ccccc43)C(=O)NCC2)c(O)[nH]1	–	–	–	–	–	IC50 (Jurkat): 3.5 µM; GI50 (CCRF-CEM): 1.7 µM
O=C1NCCC(=O)c2c1[nH]c1ccccc21	> 100	36.9	> 100	–	97.7	–
O=C1NCC/C(=N\O)c2c1[nH]c1ccccc21	> 100	40.5	> 100	–	> 100	–
Cn1c(Br)c(Br)c2c1C(=O)NCC/C2=N\OCC1CCCCC1	–	–	–	13	–	–
NC1=NC(=O)/C(=C2\CCNC(=O)c3[nH]c(Br)cc32)N1 [HYMENIALDISINE]	–	–	–	–	–	IC50 [3]: 0.04 µM; IC50 [4]: 0.07 µM
O=C1NCC/C(=N\O)c2c1[nH]c1ccc(Br)cc21	54.6	27.2	46.2	45	63.3	–
Cn1c2c(c3ccccc31)/C(=N/OCc1ccccc1)CCNC2=O	–	–	–	–	–	Drug degradation [5]: 50%
Cn1c(Br)c(Br)c2c1C(=O)NCC/C2=N\OCc1ccccc1	–	–	–	22	–	–
Cn1c2c(c3ccccc31)/C(=N/OCC1CCCCC1)CCNC2=O	23.3	20.5	29.1	12	32.1	Drug degradation [5]: Not Active
Cn1c2c(c3ccccc31)C(=O)CCNC2=O	> 100	36.8	> 100	–	> 100	–
Cn1c2c(c3ccccc31)/C(=N/O)CCNC2=O	> 100	51.3	> 100	–	> 100	–
O=C1NCC/C(=N\OCc2ccccc2)c2c1[nH]c(Br)c2Br	–	–	–	0	–	–
